Beta2AR agonist – human beta-2 adrenergic receptor agonism by FAP; Am2.2-beta2AR cells, FAP receptor internalization, flow cytometry; 0.43% of 340,000 active; response, % (concentration not given with the values); P07550;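 active means response above a set limit, near 3 SD of response in nonfluorescent compounds, cut at about 42% in these data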
Target sequence (P07550 whole entry, looked up): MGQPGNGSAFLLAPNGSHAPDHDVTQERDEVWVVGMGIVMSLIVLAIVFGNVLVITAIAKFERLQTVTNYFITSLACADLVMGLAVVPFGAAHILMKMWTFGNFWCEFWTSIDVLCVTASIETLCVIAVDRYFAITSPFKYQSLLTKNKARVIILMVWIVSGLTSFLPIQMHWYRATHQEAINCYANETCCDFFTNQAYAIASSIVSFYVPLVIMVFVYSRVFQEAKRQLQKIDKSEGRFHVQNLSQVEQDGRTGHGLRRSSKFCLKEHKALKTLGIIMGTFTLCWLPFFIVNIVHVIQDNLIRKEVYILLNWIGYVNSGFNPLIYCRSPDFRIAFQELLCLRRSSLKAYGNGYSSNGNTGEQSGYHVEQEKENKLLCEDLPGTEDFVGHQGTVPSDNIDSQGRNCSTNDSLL
V-ATPase pH – yeast V-ATPase proton transport regulation by pHLuorin; 0.37% of 350,000 active; response, % at 10 µM; S. cerevisiae, pHLuorin cytosolic pH fluorescence; in the data active means response mostly above about 7.3%, no sharp cut-off; inactive means mostly below about 5.4%; further: actives read high
rCAG binder – molecules binding r(CAG) RNA repeats; r(CAG) RNA repeat, TO-PRO-1 dye displacement fluorescence; inhibition, % at 3 µM; 1.3% of 370,000 active; AID 651821;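 active means inhibition above the plate cutoff, the mean of all test compounds on that plate plus 3 SD, cut at about 35% in these data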;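 further: higher means more dye released from RNA so lower well fluorescence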
Granule exo inh – lytic granule exocytosis inhibition | TALL-104 LAMP-1 surface exposure, flow cytometry; cells stimulated with thapsigargin and PMA | AID 651702 | inhibition, % at 10 µM | 0.66% of 360,000 active;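 active means inhibition above about 55%, limit read from the data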
T cell modulator – T cell immune modulators affecting CD8 T cell-vesicle binding | 2C CD8+ T cell-vesicle binding, flow cytometry; active compounds read low | response (vesicle binding), % at 7 µM | 0.068% of 330,000 active;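 active means response, share of CD8 T cells binding vesicles, and their 90th percentile fluorescence all below set limits, cut at about 80% in these data, passing the limit was not always enough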;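 further: values below 100% mean blocked vesicle binding to the CD8+ T cells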
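Incubation: binding step 1.5 h, 37 °C, antibody labelling 20 min, ice; system: murine 2C transgenic CD8+ T lymphocytes; technique: cytometric PE anti-B7-1 and Alexa647 anti-CD8 signals after 1% paraformaldehyde fixation; also added: QL9-charged Drosophila Ld/ICAM-1/B7-1 vesicles; control set: naked versus QL9-loaded vesicles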
MPTP block – permeability transition pore inhibition. AID 602449. 1.4% of 360,000 active. inhibition, % at 10 µM. isolated mouse mitochondria, Ca2+ swelling absorbance, 30 min;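 active means inhibition of 50% or more, scaled per plate between neutral and stimulator controls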
V-ATPase pH SP – yeast V-ATPase proton transport regulation. shares compounds with V-ATPase pH. S. cerevisiae pHLuorin cytosolic pH. response, % at 10 µM. 2% of 980 active. AID 602197; in the data active means response above about 24%
Hits are given with their value. The list is not random: actives were taken first. Their share in the collection is about 3.8%.

How did C/C(=N\NC(=O)Cc1csc(N2CCOCC2)n1)c1ccccc1 do in these assays?
Beta2AR agonist: inactive; V-ATPase pH: inactive; rCAG binder: inactive; Granule exo inh: inactive; T cell modulator: inactive; MPTP block: inactive

How did COc1cc2c(C(=O)NCc3ccc4c(c3)OCO4)cn(C)c(=O)c2cc1OC do in these assays?
Beta2AR agonist: inactive; V-ATPase pH: inactive; rCAG binder: inactive; Granule exo inh: inactive; T cell modulator: inactive; MPTP block: inactive

What do the screens show for `CCC1(CC)NC(=O)N(CC(=O)OC(C)C(=O)Nc2ccc(Cl)cn2)C1=O` (stereo not drawn)?
Beta2AR agonist: inactive; V-ATPase pH: inactive; rCAG binder: inactive; Granule exo inh: inactive; T cell modulator: inactive; MPTP block: inactive

How did CCOC(=O)CC[C@H]1CC[C@]2(CCCN(C(=O)C3CCCC3)C2)O1 do in these assays?
rCAG binder: inactive

How did COc1ccc(C(=O)c2[nH]c(N)c(C(=O)c3c[nH]c4ccccc34)c2-c2ccc(OC)cc2)cc1 do in these assays?
rCAG binder: inactive

Results for O=C(CCl)N1CCN(C(=O)C2COc3ccccc3O2)CC1 (stereo not drawn) ?
Beta2AR agonist: inactive; V-ATPase pH: 14; rCAG binder: inactive; Granule exo inh: inactive; T cell modulator: inactive; MPTP block: inactive; V-ATPase pH SP: inactive

Results for Cc1ccc(CCNS(=O)(=O)c2cc3c(cc2C)n(C)c(=O)c(=O)n3C)cc1 ?
Beta2AR agonist: inactive; V-ATPase pH: 10; rCAG binder: inactive; Granule exo inh: inactive; T cell modulator: inactive; MPTP block: inactive; V-ATPase pH SP: inactive

How did CCOC(=O)C1=CC[C@@H](c2ccccc2)N(S(=O)(=O)c2ccc(C)cc2)[C@H]1c1ccccc1C do in these assays?
rCAG binder: inactive; Granule exo inh: inactive; MPTP block: inactive

What do the screens show for `Cc1ccc(OCc2cc(C(=O)NCC(C)(C)N3CCOCC3)no2)cc1C`?
Beta2AR agonist: inactive; V-ATPase pH: 8.2; rCAG binder: inactive; Granule exo inh: inactive; T cell modulator: inactive; MPTP block: inactive; V-ATPase pH SP: inactive

How did CC(C)CNC(C(=O)Nc1ccc([N+](=O)[O-])cc1Br)c1ccccc1 (stereo not drawn) do in these assays?
Beta2AR agonist: inactive; V-ATPase pH: 10.8; rCAG binder: inactive; Granule exo inh: inactive; T cell modulator: inactive; MPTP block: inactive; V-ATPase pH SP: inactive

How did Cc1cc(NC(=O)C(C)SCC(=O)Nc2ccccc2C(C)(C)C)no1 (stereo not drawn) do in these assays?
Beta2AR agonist: inactive; V-ATPase pH: 9.9; rCAG binder: inactive; Granule exo inh: inactive; T cell modulator: inactive; MPTP block: inactive; V-ATPase pH SP: inactive

How did CCn1c(=O)n(CC(=O)N2CCCC2)c(=O)c2ccccc21 do in these assays?
rCAG binder: inactive

Results for Cc1nc(NC(=O)c2c(-c3ccccc3Cl)noc2C)sc1C ?
Beta2AR agonist: inactive; V-ATPase pH: 13; rCAG binder: inactive; Granule exo inh: inactive; T cell modulator: inactive; MPTP block: inactive; V-ATPase pH SP: inactive

What do the screens show for `COc1ccc(/C=C2\CC3(OC(=O)c4ccccc4)CCCN2C3)cc1` (stereo not drawn)?
rCAG binder: inactive

What do the screens show for `NNC(=O)c1ccc(COCC(F)(F)F)cc1`?
Beta2AR agonist: inactive; V-ATPase pH: 9.1; rCAG binder: inactive; Granule exo inh: inactive; T cell modulator: inactive; MPTP block: inactive; V-ATPase pH SP: inactive

How did CCCCN(C)C(=O)CSc1nnc(-c2cccnc2)n1C1CCCCC1 do in these assays?
rCAG binder: inactive

What do the screens show for `O=C1NC(=O)/C(=C/c2cccc3ccccc23)S1`?
Beta2AR agonist: inactive; V-ATPase pH: inactive; rCAG binder: inactive; Granule exo inh: inactive; T cell modulator: inactive; MPTP block: inactive

Results for CC(C)C(=O)N[C@H]1[C@H](O)CCC[C@@]12C(=O)N(Cc1ccccc1)c1ccccc12 ?
rCAG binder: inactive

How did COc1cc(NC(=O)CCn2c(=O)[nH]c3ccsc3c2=O)cc(OC)c1 do in these assays?
Beta2AR agonist: inactive; V-ATPase pH: 7.7; rCAG binder: inactive; Granule exo inh: inactive; T cell modulator: inactive; MPTP block: inactive; V-ATPase pH SP: inactive
